The results in this text go back to the RNAGym collection of RNA variant scans (doi:10.1126/science.aae0568).

The labels stand for the following.
B1: tRNA (parent)
chain: GUUCCGUUGGCGUAAUGGUAACGCGUCUCCCUCCUAAGGAGAAGACUGCGGGUUCGAGUCCCGUACGGAACG

Fewer inactive variants are shown than the library holds.

This series covers variants of B1. Nature of the series: yeast fitness relative to wild type (ratio to wild type); higher = fitter; tRNA-Arg(CCU), competitive growth, 37 C, YPD. The essentials:
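Genotype frequency changes were the basis for Darwinian fitness relative to wild type. The frequencies came from 100-nucleotide paired-end sequencing of gene amplicons from the start population and each end population of pooled yeast strains with tRNA-Arg(CCU) gene variants at the native locus. Competition ran in YPD at 37°C for 24 hours in six replicates, genotypes needed ≥ 100 starting reads, and estimates < 0.5 were set to 0.5.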
In the case of GUUCCGUUGGCGUAAUGGUAACGCGUCUCACUCCUAAGAAGAAGACAGCGGGUUCGAGUCCCCUACGGAACG [C30A G39A U47A G63C], the yeast fitness is 0.528.

As to GUUCCGUUGGCGUAGUGGUAACGCGUCUCCCUCCUAAGGAGAUGACUGCGGGUUCGAGUCCCGUACGCAACG [A15G A43U G68C], the yeast fitness came to 0.581.

Consider GUUGCGUUGGCGUAAUGGUAACGCGUCUGCCUCCUAAGGAGAAGACUGCGGGUUCGAGUCUCGUACGGAACG [C4G C29G C61U], for which the yeast fitness was determined as 0.562.

For the variant GUUCCGAUGGCGUAACGGUAACGCGUCUUCAUCCUAAGGAGAAGACUGCGGGUUCGAGUCCCGUAGUGAACG [U7A U16C C29U C31A C66G G67U], the yeast fitness is not above 0.5.

Take GUUCCGUUGGCGUAAUGGUAACGCGUCUCGCUCCUAAGGAGAAGACUGCGGGUUCGAGUCCCGUACCGAACG [C30G G67C]: the yeast fitness was determined as 0.637.

Take GUUCCGUUGGCGUAAUCGUAACGCGACUCCCUCCUAAGGAGAAGACUGCGGGUUCGAGUCCCGUACGGCACG [G17C U26A A69C]: the yeast fitness is not above 0.5.

For GUUCUGAUGGCGUAAUGUUAACGCGUCACCCUCCUAAGGAGAAGACUGCGGGUUCGAGUCCCGUACGGAACG [C5U U7A G18U U28A], the yeast fitness is not above 0.5.

GUUCCGUUGGCGUAAUGGUAACGCGUCUCCCUCCUAGGGAGAAGACUGCGGGCUCGAGUCCGGUACGGAACG [A37G U53C C62G]: the yeast fitness stood at 0.594.

Regarding GUUCCGUUGGCGUCAUGGUGACGCGUCUCUCUCCUAAGGAGAAGACUGCGGGUUCGAGUCCCGUACGGAACG [A14C A20G C30U], the yeast fitness was not above 0.5.

For the variant GAACCGUUGGCGUAAUGGUAACGCGUCUCCCUCCUAAGAAGCAGACUGCGGGUUCGAGUCCCGUACGGAACG [U2A U3A G39A A42C], the yeast fitness was not above 0.5.

For GUUCCGUUGGCGUAAUGGUAACGCGUCUCCCUCCUAAGGAGAAGACGGCGGGUUCGAGUCCCGUACGUAACG [U47G G68U], the yeast fitness is 0.568.

Turning to GUUCGGUUGCCGUAAUGGUAACGCGUCUCCCUCCUAAGGAGAAGACUGCGGGUUCGAGUCCCGUACAGAACG [C5G G10C G67A], the yeast fitness was not above 0.5.

Take GUUCCGUUGGCGUAAUGGUAACGCGUCUCCCUCCUAAGGAGAAGAUUGCGGGUUCGGGUCCCGUAAGGAACG [C46U A57G C66A]: the yeast fitness was not above 0.5.

As for GUUCCGUUGGCGUAAUGGUAACGCGUCUCCCUCCUAAGGUGAAGACUACGGGUUCGAGUCCCGUACGGAACG [A40U G48A], the yeast fitness stood at 0.826.

GUUCCGUUGGAGUAAUGGUAACGCGUCUCCCUCCUAAGGAAAAGUCUGCGGGUUCCAGUCCCGUACGGAACG [C11A G41A A45U G56C]: the yeast fitness was not above 0.5.

In the case of GUUCCCUUGGCGUAAUGGUAACGCGUCUCCCUCCUAAGGAGAAGACUGCGAGUUCGAGUCCCGUGUGGAACG [G6C G51A A65G C66U], the yeast fitness is not above 0.5.

Consider GUUCCGUUGGCGUAAUGAUAACGCGUCCCCCUCCUAAGGAGAAGACAGCGGGUUCGAGUCCCGUACGGAACG [G18A U28C U47A], for which the yeast fitness is not above 0.5.

Take GUUCUGUUGGCGUAACGGUAACGCGUCUCCCUCCUAAGGGGAGGACUGCGGGUUCGAGUCCCGUACCGAACG [C5U U16C A40G A43G G67C]: the yeast fitness is not above 0.5.

GUUCCGUUGGUGUAAUGGUAACGCGUCUCCCUCCUAAGGAGAAGACUACGGGUUCGAGUCCCGUACCGAACG [C11U G48A G67C]: the yeast fitness came to 0.731.

As for GUUCUGUUGGCGUAAUAGUAGCGCGUCUCCCUCCUAGGCAGAACAAUGCGGGUCCGAGUCCCGUCCGGAACG [C5U G17A A21G A37G G39C G44C C46A U54C A65C], the yeast fitness was not above 0.5.

On to GUUCCGUUGGCGUAAUGGUAACGCGUCUCCCUGCUAAGGGGAAGACUGCGGCUUCGAGUCCCGUACGGAACG [C33G A40G G52C], for which the yeast fitness is not above 0.5.

Take GUUCCGUUGGCGUAAUGGUAAGGCGUCUCCCUCCUAAGGAGAAGACUGCGGGUUCGUGUCUCGUACGGAACG [C22G A57U C61U]: the yeast fitness is not above 0.5.

As to GUUCCGUUGGUGUAAUGGUAACGCGUCUCCCUCCUAAGGAGAAGACUGCGGGUUCAAGUCCCGUCCGGAACG [C11U G56A A65C], the yeast fitness worked out at 0.732.

On to GUUCCGUUGGCGUAAUGGUAACGUGUCUCCUUCCUAAGGAGAAGACUGCGGGUUCGAGUCCCGUACGUAACG [C24U C31U G68U], for which the yeast fitness was 0.544.

For GUUCCGUUGGCGUGAUGGUAACGCGUCUCCGUCCUAAGGAGAAGUCUGCGGGUUCGAGUCCUGUACGGAACG [A14G C31G A45U C62U], the yeast fitness was 0.669.

Regarding GUUCCGUUGGCGUGAUGCUAACGCGUCUCCCUCCUAAGGAGAAGACUGCGGCUUAGAGUCCCGUACGGAACG [A14G G18C G52C C55A], the yeast fitness is not above 0.5.

Turning to GUUCCGUUGGCGUAAUGGUAACGCGUAUCCCUUCUAAGGAGAAGACUGCGGGUUCGAGUCCCGUACGGAACG [C27A C33U], the yeast fitness is 0.799.

In the case of GUUGCGUUGGCGUAAUGGUAGUGCGUCACCCUCCCAAGGAGAAGACUGCGGGUUCGAGUCCCGUACGGAACG [C4G A21G C22U U28A U35C], the yeast fitness was not above 0.5.

For the variant GUUCCGUUGGCGUAAUGGUAACGUGUCUCCCUCCUAAGGAGAAGACUGCGGGUUCGAGUCCCGGACGGAACG [C24U U64G], the yeast fitness worked out at 0.691.

For the variant GUUCGGUUGGCGUAACGGUAACGCGUCUCCCUCCUAAGGAGAAGACUGCGGGUUCGAGUCCCGUACGGAACG [C5G U16C], the yeast fitness worked out at 0.722.

Turning to GCUCCGUUGGCGUAAUGGUAACGCGUCUCCCUCCUGAGGAGAAGACUGCGGGUUCGAGUCGCGCACGGAACG [U2C A36G C61G U64C], the yeast fitness is not above 0.5.

Turning to GUUCCGUUGGCGUAUUGGUAACGCGUCUCCCUCGUAGGGCGAAGACUGCGGGUUCGAGUCCCGUACGGAACG [A15U C34G A37G A40C], the yeast fitness came to 0.59.

Take GUUCCGCUGGCGUAAUGGUAACGCGUGUCCCUGCUAAGGAGAAAACUGCGGGUUCGAGUCCCGUACGGAACG [U7C C27G C33G G44A]: the yeast fitness came to 0.75.

On to GUUCCGUUGGCGUAUUGGUAGCGCCUCUCCCUACUAUGGAGAAGACUGCGGGUUCGAGUCCCGUACGGAACG [A15U A21G G25C C33A A37U], for which the yeast fitness stood at 0.554.

For GUUCCGUUGGCGUUCUGGUAACGAGACUCCCUCCUAAGGAGAAGACUGCCGGUUCGAGUCCCGUACGGAACG [A14U A15C C24A U26A G50C], the yeast fitness was 0.544.

For the variant GUUCCGUUGGCGUAAUGGUAACGCGUCUCCCUCCUGAGGAGAAGACUGCGGGUGCGAGUCCCGUACGGAACG [A36G U54G], the yeast fitness is 0.66.

Regarding GUUCCGUUGGCGUAAGGGUAACGCGUCUCCCUCCUAAGGAGAAGUCUGCAGGUUCGAGUCCCGUAUGGAACG [U16G A45U G50A C66U], the yeast fitness was not above 0.5.
